ChEMBL document CHEMBL4513216, “Probing the Open Global Health Chemical Diversity Library for Multistage-Active Starting Points for Next-Generation Antimalarials” (ACS Infect Dis, 2020)

Experiment: Toxicity liver stage against HepG2, at 10uM
Type: cell-based
Design: test concentration 10 uM, cell line HepG2-A16-CD81EGFP
Details: human, HepG2-A16-CD81EGFP cells; read-out: INHIBITION
Method in brief: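 Uninfected HepG2-A16-CD81EGFP cells, 3 × 10^3 per well, 1536-well, plated on prespotted compound at 10 μM final, parasite-free screening media added to match infected plates; puromycin 10 μM positive, DMSO 0.5% negative; run in parallel with 48 h PbLuc assay at 37 °C, 5% CO2; viability by CellTiter-Glo luminescence, normalized to controls.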

Row | Structure (SMILES) | cytotoxicity at 10 µM
1 | O=C(NC1CCCC1)c1ccc(COCC(F)(F)F)o1 | 10.6%
2 | COc1ccc(CNc2c(N3CCN(C)CC3)c(=O)c2=O)cc1 | 2.4%
3 | CC(C)n1cnc(-c2nc(C(=O)N3CCCC3)c3ccccn23)c1 | 6.47%
4 | Cc1cccc(S(=O)(=O)N2Cc3c(CN(C)C)nn(C)c3C2)c1 | -0.53%
5 | COc1ccc(NC(=O)CSc2nncn2-n2cccc2)c(OC)c1 | -2.74%
6 | Cc1ccc(-c2[nH]c3ccccc3c2C(=O)O)c(C)c1 | 12.3%
7 | CCOC1Sc2nnc(C)n2N=C1c1ccc(Cl)cc1 (centres undefined) | 11.3%
8 | CCc1nn(-c2cc(Oc3ccccc3)nc(C)n2)c(N)c1C#N | 3.62%
9 | CC(C)CN1CCC2(CCN(C(=O)c3ccc(F)cc3)CC2)C1=O | 8.06%
10 | Cc1noc([C@H]2C[C@H]3OCC[C@H]3N(S(=O)(=O)C3CC3)C2)n1 | -10.5%
11 | CCS(=O)(=O)N1CCC(c2nc3ccc(-c4ccccc4)cn3n2)CC1 | -7.41%
12 | CCn1c(SCC(N)=O)nnc1C(C)NC(=O)c1ccc(Cl)cc1 (centres undefined) | -36.4%
13 | CCn1nc(C)c2c1cnn2CC(=O)N1CCN(C)CC1 | 4.92%
14 | Cc1cc(C)n(Cc2cccc(C(=O)NCCN3CCOCC3)c2)n1 | -12.8%
15 | c1cnnc(N[C@@H]2CC[C@@H]3CN(Cc4c[nH]c5ccccc45)C[C@@H]32)c1 | 3.33%
16 | Nc1cc(-c2c[nH]nc2C2CCN(C(=O)C3CCCC3)C2)ccn1 (centres undefined) | 7.49%
17 | Cc1nc(NCc2ccccc2)cc(C(C)Cn2nc(C)c(C)c2C)n1 (centres undefined) | 7.03%
18 | Cc1noc(C)c1-c1ccc(C2CCCN2C(=O)c2cccnn2)nc1 (centres undefined) | -18.9%
19 | Cc1cccc(C(=O)N2CCCC[C@]3(C)NC(=O)CCC[C@H]23)n1 | -21.3%
20 | O=C(NC1CC1)C1(Cc2cc(-c3ccc(F)cc3F)no2)CCOCC1 | 11%
21 | Cc1nc(O)c2nnn(C[C@H]3CCCN3C(=O)c3cccs3)c2n1 | -25.6%
22 | Cc1cc(C(=O)NCc2ccc(F)cc2)c2c(C3CCCN3)noc2n1 (centres undefined) | 7.16%

Row | Structure (SMILES) | cytotoxicity at 10 µM
23 | CCOc1ccccc1CCNC(=O)NCC(O)c1cccs1 (centres undefined) | -4.47%
24 | O=C(C1CCCC1)N1CCC(C(O)c2ccc(F)cc2)CC1 (centres undefined) | 8.54%
25 | N#CC(NC(=O)c1cccc2c1OCCO2)c1ccc(F)cc1F (centres undefined) | -2.61%
26 | CN1CCN(CCNC(=O)c2sccc2C2CC2)CC1 | -149%
27 | Cn1ncc2c(=O)[nH]c(N3CCCC3c3cccc(Cl)c3)nc21 (centres undefined) | 19.6%
28 | CC(C)NC(=O)NC(C)c1ccc(-c2ccncc2)cc1 (centres undefined) | 0.67%
29 | COC(=O)c1ccc(N2CCN(C(=O)C3CC3)C(C)C2)cc1 (centres undefined) | -1.07%
30 | CC(C)c1n[nH]c(C2CN(C(=O)COCC(F)(F)F)CCO2)n1 (centres undefined) | -10.3%
31 | Cc1cccc(S(=O)(=O)N2CSCC2C(=O)NC(C)(C)C)c1 (centres undefined) | -3.75%
32 | O=C(CN1CCc2ccccc21)NCc1ccc(Cl)cc1 | 12.4%
33 | Cc1noc(C)c1CNC(=O)N1CCC(CN2CCC(C)CC2)CC1 | 6.62%
34 | O=C(Cc1ccc2c(c1)CCO2)N1CCCC1Cn1cccn1 (centres undefined) | -149%
35 | CC(C)n1cc(CN2CCCN(C(=O)c3ccnn3C)CC2)cn1 | 2.79%
36 | CC(NC(=O)C1CCCC1)c1nc(-c2ccccc2)c[nH]1 (centres undefined) | 6%
37 | CCN(CC)Cc1ccccc1NC(=O)N(C)Cc1ccc(OC)cc1 | 10.7%
38 | COc1ncccc1C(=O)N1CCCC1c1c(C)n[nH]c1C (centres undefined) | 10.7%
39 | CC(c1nnc(-c2ccccc2)o1)N1CCC(Nc2ccccc2)CC1 (centres undefined) | 5.1%
40 | Cc1cnn(C2CN(Cc3noc(C)n3)C2)c1 | 40.3%
41 | COc1ccc(OCC(=O)NS(=O)(=O)c2cc(F)ccc2F)cc1 | -19.5%
42 | Cc1n[nH]c(C2CN(C(=O)c3cc(Cl)c[nH]3)CCO2)n1 (centres undefined) | 3.95%
43 | Cc1ccc(CNCC2CCc3nnc(C(C)C)n3C2)s1 (centres undefined) | -4.43%
44 | O=C(N1CCCC1)N1CCc2ncnc(C3CCOC3)c2CC1 (centres undefined) | 3.45%

Row | Structure (SMILES) | cytotoxicity at 10 µM
45 | CS(=O)(=O)NCc1ncn2c1CN(C(=O)CC1CCCC1)CCC2 | 4.79%
46 | Cc1ncc(CN2CCN(C(=O)N(C)C)[C@@H]3CS(=O)(=O)C[C@@H]32)cn1 | 7.86%
47 | Cc1cc(-c2c(C)c(-c3cnn(C)c3)nc(N)c2C#N)oc1C | -93.5%
48 | CCc1ccc(CN2CCN(C)C3(CCC(=O)N(CC4CC4)CC3)C2)o1 (centres undefined) | -2.77%
49 | O=C1NCC2(CCCN(C(=O)c3c[nH]nc3C3CCCCC3)C2)O1 (centres undefined) | 8.72%
50 | CN(Cc1ccc2nsnc2c1)CC1(O)CCNC1 (centres undefined) | -11.7%
51 | CCc1cc(NCCC(F)(F)F)nc(N2CCOCC2)n1 | -4.65%
52 | CCN(Cc1cccc(C(=O)Nc2c(C)cnn2C)c1)[C@H]1COC[C@@H]1O | -1.58%
53 | CC(c1ccon1)N(C)C(=O)C1CCN(C2CCCCC2)CC1 (centres undefined) | -20.2%
54 | CN1CC(C(=O)N2CCN(c3cccc(Cl)c3)C(=O)C2)NC1=O (centres undefined) | -3.94%
55 | CC(C)N1CCC(N2CCCC(C(=O)NCC3(C)COC3)C2)CC1 (centres undefined) | -5.62%
56 | CC(=O)N1CCc2c(nc(N(C)C)nc2N(C)CCO)C1 | -2.48%
57 | Cc1ccccc1C(C(=O)N(C)CCc1cnn(C)c1)N(C)C (centres undefined) | -3.57%
58 | Fc1ccc(N2CCN(CCCc3cn[nH]c3)CC2)cc1 | -144%
59 | Cc1ccc(CN2CC3(CCN(C(=O)C4CC4)CC3)CC2C(=O)O)o1 (centres undefined) | 1.52%
60 | Cc1csc2c(N3CCC(NCCCc4cnn(C)c4)CC3)ncnc12 | 0.301%
61 | Cc1cccc2ncn(C(C)Cn3cccn3)c(=O)c12 (centres undefined) | -4.4%
62 | O=C(c1cccnc1O)N1CCOC(Cc2cccc(C(F)(F)F)c2)C1 (centres undefined) | 2.26%
63 | CC(C)c1cc(=O)[nH]c(-c2ccccc2CN2CCCC2C)n1 (centres undefined) | 10.4%
64 | Cc1cc(C(=O)N2CCc3[nH]cnc3C2C(=O)O)c(-c2ccccc2)o1 (centres undefined) | -1.33%
65 | CCNC(=O)N1C[C@@H](NC(C)=O)[C@H](c2ccc(C)o2)C1 | -8.82%
66 | c1nc2c(c(NCCCn3cncn3)n1)CCN(CC1CCOC1)CC2 (centres undefined) | -10.6%

Row | Structure (SMILES) | cytotoxicity at 10 µM
67 | CCC(Oc1ccc(N(C)S(C)(=O)=O)cc1)C(=O)NC (centres undefined) | 0.0646%
68 | O=C(Cc1ccc(F)cc1)NCCNc1cc(N2CCCC2)ncn1 | -8.37%
69 | C[C@@H]1CN(CC(C)(C)N2CCCCC2)C[C@@]1(O)C1CC1 | -0.519%
70 | COc1ccc(C(C(=O)O)N2CCCN(C3CCCC3)CC2)cc1OC (centres undefined) | 7.44%
71 | CCC(C)NC(=O)CCc1ccc(OCC(F)(F)F)c(OC)c1 (centres undefined) | -3.27%
72 | OCCn1nccc1C1CCN(CCOc2cccc(F)c2)CC1 | -10.8%
73 | CCc1cnc(CN(C(C)=O)C2CCN(CCN3CCCCC3)C2)o1 (centres undefined) | -3.63%
74 | CCOc1ncccc1NC(=O)N1CCC(CN2CCOCC2)CC1 | -13.6%
75 | CCS(=O)(=O)c1ccccc1N1CCC(N)CC1 | 3.03%
76 | CN(Cc1noc(C2CC2)n1)C1CCN(CC(=O)N2CCOCC2)C1 (centres undefined) | -5.25%
77 | CCc1nc(C2CCCN2CCCS(N)(=O)=O)no1 (centres undefined) | -6.66%
78 | Cn1cc(NC(=O)N2CCC(OCc3ccccc3)CC2)ccc1=O | -5.75%
79 | COc1cc(CNCCc2cnn(C)c2)cc(OC)c1OC | -9.51%
80 | Cc1nc(CCNC(=O)NC(C)Cn2cccn2)cs1 (centres undefined) | -1.85%
81 | O=C1CC(N(C(=O)c2ccc(Cl)c(Cl)c2)C2CC2)C(=O)N1 (centres undefined) | 0.0791%
82 | CC(NC(=O)NCCn1ccnc1)c1ccc2c(c1)OCCO2 (centres undefined) | -9.44%
83 | O=C(CCc1cscn1)N1CCCC(n2cncn2)C1 (centres undefined) | -3.81%
84 | Cc1ccc(CNC(=O)CN2CCCC(Cn3cncn3)C2)cc1 (centres undefined) | -11.5%
85 | CC(C)C(=O)N(C)CC(=O)Nc1ccc(Br)cn1 | -6.22%
86 | c1cnn(CC2CCCCN2Cc2nc(-c3ccoc3)no2)c1 (centres undefined) | -5.22%
87 | Cc1nc(C(=O)N2CCCC2c2noc(C3CC3)n2)c[nH]1 (centres undefined) | -7.06%
88 | Cc1cc(NC(=O)CCN2CCCC2Cn2cccn2)no1 (centres undefined) | -5.09%

Row | Structure (SMILES) | cytotoxicity at 10 µM
89 | CC(NC(=O)Cn1cc(-c2ccccc2)cn1)C1CC1 (centres undefined) | 1.36%
90 | CN(c1cccnn1)C1CCN(C(=O)c2ccc3c(c2)COC3)CC1 | -12%
91 | Cc1noc(CN2CCOC(CN(C)C)C2)n1 (centres undefined) | -6.61%
92 | CC(C)(C)c1n[nH]c(C2CN(C(=O)CCC3CC3)CCO2)n1 (centres undefined) | -12.7%
93 | O=C(CCCOCc1ccccc1)N1CCCC1c1ccccn1 (centres undefined) | -14.4%
94 | COCCOc1ccc(NC(=O)N(C)Cc2ccsc2)cn1 | -2.81%
95 | CN(c1ccc(F)c(F)c1)S(=O)(=O)c1cc(C(=O)O)cs1 | -4.89%
96 | COc1ccc(C(C)NC(=O)Cn2ccc(=O)n(C)c2=O)cc1OC (centres undefined) | -9.09%
97 | O=C(O)c1csc(S(=O)(=O)Nc2cccc(OC(F)F)c2)c1 | -2.63%
98 | Cc1cc(C[C@@H]2COC[C@H]2NCc2ccc(Br)s2)on1 | 3.6%
99 | CC(C)c1nn(C)cc1CNC1CCOc2ccccc21 (centres undefined) | 0.923%
100 | Cc1ccc(CN2CCC3(CC2)C(=O)N(C)c2ccccc23)s1 | -5.68%
101 | O=C(NCCc1ccncc1)[C@@H]1CC[C@@H]2[C@@H](CCN2Cc2ccco2)O1 | 1.15%
102 | CCOC1COC2(CCN(Cc3cccc(F)c3)CC2)C1 (centres undefined) | 5.47%
103 | CC(C)COC1CC2(CCN(Cc3nccn3C)CC2)C1 | -158%
104 | CN1CC2(CCN(C(=O)c3cccnc3)CC2)c2cccc(F)c21 | 6.17%
105 | Cc1ncccc1NC(=O)[C@H]1C[C@@H]2CCN(Cc3nccs3)C[C@@H]2O1 | 0.976%
106 | c1coc(CN2CCOC3(COCCN(Cc4ccncc4)C3)C2)c1 (centres undefined) | 4.03%
107 | CS(=O)(=O)N1C[C@H]2CC[C@@H](C1)N(C/C=C/c1ccc(F)cc1)C2 | -15.5%
108 | CCn1[nH]c(C)c2c(C(F)(F)F)cc(=O)nc1-2 | -1.26%
109 | CN(C)S(=O)(=O)N1C[C@H]2CC[C@@H](C1)N(Cc1ccc3[nH]ccc3c1)C2 | 3.07%
